≈ marks a conversion by molar mass, not a printed value. Blank lines part the entries; values can stand above or below the molecule they belong to. Calls of active or inactive are those of the source. No cut-off for these calls is given here.
Experiments:
Topoisomerase IV = Topoisomerase IV (Staphylococcus aureus, UniProt P0C1S7+P0C1U9); test: Inhibition of Staphylococcus aureus topoisomerase 4 decatenation incubated for 30 mins in presence of ATP by ethidium bromide staining based analysis; format: protein-complex assay
[1] = Inhibition of Acinetobacter baumannii topoisomerase 4 decatenation incubated for 30 mins in presence of ATP by ethidium bromide staining based analysis
[2] = Inhibition of Pseudomonas aeruginosa topoisomerase 4 decatenation incubated for 30 mins in presence of ATP by ethidium bromide staining based analysis
[3] = Inhibition of Escherichia coli DNA topoisomerase 4 relaxation
Escherichia coli = test: Antibacterial activity against Escherichia coli ATCC 25922 assessed as bacterial growth inhibition incubated for 18 hrs by microplate reader based analysis; format: functional
Pseudomonas aeruginosa = test: Antibacterial activity against Pseudomonas aeruginosa ATCC 27853 assessed as bacterial growth inhibition incubated for 18 hrs by microplate reader based analysis; format: functional
Acinetobacter baumannii [4] = test: Antibacterial activity against Acinetobacter baumannii ATCC 17978 assessed as bacterial growth inhibition incubated for 18 hrs by microplate reader based analysis; format: functional
Enterobacter cloacae = test: Antibacterial activity against Enterobacter cloacae subsp. cloacae ATCC 13047 assessed as bacterial growth inhibition incubated for 18 hrs by microplate reader based analysis; format: functional
Klebsiella pneumoniae = test: Antibacterial activity against Klebsiella pneumoniae ATCC 10031 assessed as bacterial growth inhibition incubated for 18 hrs by microplate reader based analysis; format: functional
Acinetobacter baumannii [5] = test: Antibacterial activity against multi-drug resistant Acinetobacter baumannii assessed as bacterial growth inhibition by CLSI based broth microdilution method; format: functional
Acinetobacter baumannii [6] = test: Antibacterial activity against multi-drug resistant Acinetobacter baumannii assessed as bacterial growth inhibition at 8 ug/ml by CLSI based broth microdilution method relative to control; format: functional; design: scale not given: the % may be the effect or the level left; conditions: dose 8 µg/ml
In short: (§1)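 Panel of 100 A. baumannii strains of diverse geographic origin, 50 MDR and 50 non-MDR. Tested at a contract lab by broth microdilution following CLSI guidelines. Read-out is the percentage of strains inhibited at each concentration.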

Acinetobacter baumannii [7] = test: Antibacterial activity against non multi-drug resistant Acinetobacter baumannii assessed as bacterial growth inhibition at 8 ug/ml by CLSI based broth microdilution method relative to control; format: functional; design: scale not given: the % may be the effect or the level left; conditions: dose 8 µg/ml; in short: as §1
Acinetobacter baumannii [8] = test: Antibacterial activity against clinical isolate Acinetobacter baumannii assessed as bacterial growth inhibition at 32 ug/ml by CLSI based broth microdilution method relative to control; format: functional
Acinetobacter baumannii [9] = test: Antibacterial activity against clinical isolate Acinetobacter baumannii assessed as bacterial growth inhibition at 4 ug/ml by CLSI based broth microdilution method relative to control; format: functional, organism-based; conditions: dose 4.0 µg/ml
In short: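 Hungarian clinical isolates and control strains were tested by the same CLSI broth microdilution procedure (MHBII, OD600 read-out after 18 h at 37 °C), run in 384-well plates.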

[10] = Metabolic stability in human liver microsomes assessed as intrinsic clearance […] at 1 uM measured upto 60 mins by LC-MS/MS analysis; format: ADME, Microsome; conditions: 1 h
In short: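 Pooled human liver microsomes at 0.5 mg/mL in 100 mM KPO4 pH 7.4, compound at 1 μM final. Started with 1 mM NADPH; sampled at 0, 5, 10, 20, 40 and 60 min. Quenched with cold acetonitrile plus internal standard; parent remaining measured by LC–MS/MS. Intrinsic clearance calculated by the Obach approach with literature scaling factors.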

MCF7 [11] = test: Cytotoxicity against human MCF7 cells assessed as reduction in cell growth upto 100 uM incubated for 72 hrs by MTS assay; format: toxicity, cell-based; conditions: mcf7, 72 h
HepG2 [12] = test: Cytotoxicity against human HepG2 cells assessed as reduction in cell growth upto 100 uM incubated for 72 hrs by MTS assay; format: toxicity, cell-based; conditions: hepg2, 72 h
MCF7 [13] = test: Cytotoxicity against human MCF7 cells assessed as reduction in cell growth upto 100 uM incubated for 72 hrs in absence of fetal bovine serum by MTS assay; format: toxicity, cell-based; conditions: mcf7, 72 h
HepG2 [14] = test: Cytotoxicity against human HepG2 cells assessed as reduction in cell growth upto 100 uM incubated for 72 hrs in absence of fetal bovine serum by MTS assay; format: toxicity, cell-based; conditions: hepg2, 72 h
HepG2 [15] = test: Mitotoxicity in human HepG2 cells upto 1000 uM incubated for 24 hrs by glu/gal assay; format: toxicity, cell-based; conditions: hepg2, 24 h
[16] = Genotoxicity in CHO-K1 cells up to 50 uM incubated for 24 hrs in presence of rat liver S9 fraction by micronucleus test; format: toxicity, subcellular, Cricetulus griseus; conditions: chinese hamster, s9, 24 h
[17] = Genotoxicity in CHO-K1 cells upto 100 uM incubated for 24 hrs in absence of rat liver S9 fraction by micronucleus test; format: toxicity, cell-based, Cricetulus griseus; conditions: chinese hamster, cho-k1, 24 h
[18] = target: T1, Voltage-gated inwardly rectifying potassium channel KCNH2 (Homo sapiens, UniProt Q12809); test: Inhibition of hERG potassium ion channel expressed in CHO cells at 50 microM by patch-clamp method; format: toxicity, cell-based
[19] = target: Sodium channel protein type 5 subunit alpha (Homo sapiens, UniProt Q14524); test: Inhibition of Nav1.5 ion channel (unknown origin) expressed in CHO cells at 10 microM by patch-clamp method; format: cell-based
[20] = target: T1, Voltage-gated inwardly rectifying potassium channel KCNH2; test: Inhibition of hERG channel expressed in HEK293 cells at -40 mV holding potential by whole-cell voltage clamp method; format: toxicity, cell-based
[21] = Hemolytic activity in human RBC assessed as hemolysis at 100 uM incubated for 45 mins under shaking condition by spectrophotometer analysis; format: toxicity, cell-based; conditions: erythrocyte
[22] = Thermodynamic solubility of compound in 100 mM PBS buffer at pH 7.4 incubated for 48 hrs under shaking condition by LC-MS/MS analysis; format: physicochemical; conditions: read-out: Therm_solubility
Enterococcus faecium = test: Antibacterial activity against Enterococcus faecium ATCC 700221 assessed as bacterial growth inhibition incubated for 18 hrs by microplate reader based analysis; format: functional
Enterococcus faecalis = test: Antibacterial activity against Enterococcus faecalis ATCC 29212 assessed as bacterial growth inhibition incubated for 18 hrs by microplate reader based analysis; format: functional
Staphylococcus aureus [23] = test: Antibacterial activity against Staphylococcus aureus ATCC 29213 assessed as bacterial growth inhibition incubated for 18 hrs by microplate reader based analysis; format: functional
Staphylococcus aureus [24] = test: Antibacterial activity against Methicillin-resistant Staphylococcus aureus ATCC 43300 assessed as bacterial growth inhibition incubated for 18 hrs by microplate reader based analysis; format: functional
In short: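 Cation-adjusted Mueller Hinton broth II; strains grown overnight on agar then broth at 37 °C. Two-fold 12-step serial dilutions from DMSO stocks (final DMSO at most 0.64%), 5 × 10^4 cells per well, three parallel replicates, 37 °C with 150 rpm shaking for 18 h.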

Staphylococcus aureus [25] = test: Antibacterial activity against Vancomycin-intermediate Staphylococcus aureus ATCC 700699 assessed as bacterial growth inhibition incubated for 18 hrs by microplate reader based analysis; format: functional
DNA gyrase = DNA gyrase (Escherichia coli, UniProt P0AES4+P0AES6); test: Inhibition of Escherichia coli DNA gyrase supercoiling; format: protein-complex assay
In short: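 E. coli gyrase supercoiling measured in a high-throughput plate assay from a commercial kit. Seven inhibitor concentrations; IC50 fitted from the curve, mean of three independent experiments.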

[26] = Plasma protein binding in CD-1 mouse assessed as unbound fraction at 5 uM incubated for 4 hrs by equilibrium dialysis method; format: ADME, cell-free
In short: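 Equilibrium dialysis in pooled male CD-1 mouse plasma. Compound at 5 μM (0.5% DMSO), two replicates, 4 h at 37 °C, sampled at 0 min and 4 h. Buffer and plasma aliquots were matrix-matched, quenched with acetonitrile/methanol (2:1) containing internal standard, and analysed by LC–MS/MS. Caffeine, verapamil and nicardipine served as binding controls.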

T1 sequence (Q12809 whole entry): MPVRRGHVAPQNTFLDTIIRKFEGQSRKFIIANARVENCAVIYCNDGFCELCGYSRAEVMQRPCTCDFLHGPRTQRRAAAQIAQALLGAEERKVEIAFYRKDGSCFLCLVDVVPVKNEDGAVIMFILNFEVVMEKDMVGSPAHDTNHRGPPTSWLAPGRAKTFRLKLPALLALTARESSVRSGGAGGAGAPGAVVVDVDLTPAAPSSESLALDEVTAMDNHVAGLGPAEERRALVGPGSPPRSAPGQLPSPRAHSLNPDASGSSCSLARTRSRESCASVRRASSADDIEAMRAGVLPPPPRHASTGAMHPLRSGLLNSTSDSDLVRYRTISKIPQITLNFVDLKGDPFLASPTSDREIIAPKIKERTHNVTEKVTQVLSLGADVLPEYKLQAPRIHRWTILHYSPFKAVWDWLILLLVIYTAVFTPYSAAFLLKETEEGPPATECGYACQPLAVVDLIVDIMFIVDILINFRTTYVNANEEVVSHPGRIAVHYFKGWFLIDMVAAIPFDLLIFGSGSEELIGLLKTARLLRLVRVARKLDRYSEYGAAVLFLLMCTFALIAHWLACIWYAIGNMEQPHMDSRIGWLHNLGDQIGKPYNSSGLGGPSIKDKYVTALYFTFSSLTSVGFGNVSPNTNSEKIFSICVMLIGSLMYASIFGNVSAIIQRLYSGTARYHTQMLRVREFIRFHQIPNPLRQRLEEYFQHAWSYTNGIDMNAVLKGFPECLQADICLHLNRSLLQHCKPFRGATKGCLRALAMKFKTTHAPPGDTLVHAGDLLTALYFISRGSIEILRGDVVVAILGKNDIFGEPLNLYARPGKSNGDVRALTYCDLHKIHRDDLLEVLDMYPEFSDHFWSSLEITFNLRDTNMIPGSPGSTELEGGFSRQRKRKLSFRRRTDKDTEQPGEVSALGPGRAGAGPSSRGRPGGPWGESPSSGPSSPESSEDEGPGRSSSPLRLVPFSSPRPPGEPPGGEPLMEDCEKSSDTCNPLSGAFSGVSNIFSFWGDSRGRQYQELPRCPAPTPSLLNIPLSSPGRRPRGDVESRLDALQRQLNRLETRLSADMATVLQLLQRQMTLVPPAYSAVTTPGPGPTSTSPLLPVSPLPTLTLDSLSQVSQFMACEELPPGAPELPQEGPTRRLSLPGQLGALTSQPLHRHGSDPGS
Chain of Sodium channel protein type 5 subunit alpha (Q14524 whole entry): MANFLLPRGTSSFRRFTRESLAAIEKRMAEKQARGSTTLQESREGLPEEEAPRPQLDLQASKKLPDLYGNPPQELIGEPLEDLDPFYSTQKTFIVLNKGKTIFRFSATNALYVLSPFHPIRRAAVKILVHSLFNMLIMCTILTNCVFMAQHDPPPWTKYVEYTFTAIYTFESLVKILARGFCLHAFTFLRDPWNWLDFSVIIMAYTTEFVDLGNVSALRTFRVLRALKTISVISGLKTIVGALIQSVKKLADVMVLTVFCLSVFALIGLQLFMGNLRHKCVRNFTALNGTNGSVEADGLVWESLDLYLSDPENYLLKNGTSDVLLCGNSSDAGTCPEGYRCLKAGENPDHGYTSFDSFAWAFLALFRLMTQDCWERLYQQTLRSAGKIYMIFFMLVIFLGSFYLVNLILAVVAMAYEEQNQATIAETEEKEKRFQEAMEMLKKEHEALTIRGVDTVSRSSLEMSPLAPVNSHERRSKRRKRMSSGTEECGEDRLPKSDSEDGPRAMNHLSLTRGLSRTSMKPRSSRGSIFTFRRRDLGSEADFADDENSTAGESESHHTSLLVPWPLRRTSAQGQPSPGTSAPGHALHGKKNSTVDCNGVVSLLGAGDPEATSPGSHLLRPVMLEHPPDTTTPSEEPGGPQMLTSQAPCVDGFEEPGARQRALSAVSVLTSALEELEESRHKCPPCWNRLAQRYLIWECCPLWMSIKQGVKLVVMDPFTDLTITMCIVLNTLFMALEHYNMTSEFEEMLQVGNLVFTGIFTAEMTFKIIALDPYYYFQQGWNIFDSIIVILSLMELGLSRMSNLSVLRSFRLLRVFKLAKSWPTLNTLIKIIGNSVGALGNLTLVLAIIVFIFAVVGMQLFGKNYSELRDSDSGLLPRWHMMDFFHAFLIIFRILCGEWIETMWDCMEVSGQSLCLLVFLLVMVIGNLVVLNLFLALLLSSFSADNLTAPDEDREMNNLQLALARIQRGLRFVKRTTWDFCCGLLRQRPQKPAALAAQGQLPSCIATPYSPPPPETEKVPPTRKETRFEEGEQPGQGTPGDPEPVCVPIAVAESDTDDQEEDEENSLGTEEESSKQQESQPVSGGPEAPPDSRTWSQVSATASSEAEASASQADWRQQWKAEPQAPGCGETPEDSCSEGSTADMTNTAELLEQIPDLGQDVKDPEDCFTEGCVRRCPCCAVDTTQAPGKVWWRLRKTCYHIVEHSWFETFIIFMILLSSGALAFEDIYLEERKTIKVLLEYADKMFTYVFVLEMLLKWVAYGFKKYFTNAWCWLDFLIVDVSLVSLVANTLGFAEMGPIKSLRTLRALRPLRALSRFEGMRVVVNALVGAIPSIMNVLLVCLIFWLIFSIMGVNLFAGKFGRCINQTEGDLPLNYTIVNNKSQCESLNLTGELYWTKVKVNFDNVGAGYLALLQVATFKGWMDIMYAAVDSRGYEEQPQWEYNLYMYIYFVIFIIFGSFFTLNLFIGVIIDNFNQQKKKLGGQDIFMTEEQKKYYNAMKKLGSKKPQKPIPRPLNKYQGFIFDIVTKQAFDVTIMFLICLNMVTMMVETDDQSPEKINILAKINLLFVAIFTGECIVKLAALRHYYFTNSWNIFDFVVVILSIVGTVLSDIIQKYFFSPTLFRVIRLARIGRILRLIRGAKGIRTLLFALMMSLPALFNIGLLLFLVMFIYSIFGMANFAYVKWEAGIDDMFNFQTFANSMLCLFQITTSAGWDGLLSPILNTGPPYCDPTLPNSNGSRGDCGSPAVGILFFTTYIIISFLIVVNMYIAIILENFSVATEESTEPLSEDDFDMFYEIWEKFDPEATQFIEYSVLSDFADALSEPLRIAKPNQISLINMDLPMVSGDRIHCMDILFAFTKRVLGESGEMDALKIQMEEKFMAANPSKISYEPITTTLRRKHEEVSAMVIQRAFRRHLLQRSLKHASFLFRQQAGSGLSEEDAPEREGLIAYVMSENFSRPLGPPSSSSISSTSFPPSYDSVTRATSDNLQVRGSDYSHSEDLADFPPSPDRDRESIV

IC50 [3]: < 100 nM
Molecule: Cc1[nH]c(C(=O)Nc2nc3c(N4CC[C@H](N)C4)cc(C(=O)O)cc3s2)c(Cl)c1Cl
Activity (Escherichia coli): inactive
Activity (Pseudomonas aeruginosa): inactive
Activity (Acinetobacter baumannii [4]): inactive
Activity (Enterobacter cloacae): inactive

IC50 [3]: < 100 nM
Molecule: Cc1[nH]c(C(=O)Nc2nc3c(N4CCC(=S)CC4)cc(C(=O)O)cc3s2)c(Cl)c1Cl

IC50 [3]: 120 nM
Molecule: Cc1[nH]c(C(=O)Nc2nc3c(N4CC[C@H](N(C)C)C4)cc(C(=O)O)cc3s2)c(Cl)c1Cl
Activity (Escherichia coli): inactive
Activity (Pseudomonas aeruginosa): inactive
Activity (Acinetobacter baumannii [4]): inactive
Activity (Klebsiella pneumoniae): inactive
Activity (Enterobacter cloacae): inactive

IC50 [3]: 120 nM
Molecule: Cc1[nH]c(C(=O)Nc2nc3c(CN4CCOCC4)cc(C(=O)O)cc3s2)c(Cl)c1Cl
Activity (Escherichia coli): inactive
Activity (Pseudomonas aeruginosa): inactive
Activity (Acinetobacter baumannii [4]): inactive
Activity (Klebsiella pneumoniae): inactive
Activity (Enterobacter cloacae): inactive

IC50 [3]: < 100 nM
Molecule: Cc1[nH]c(C(=O)Nc2nc3c(N4CCCC4)cc(C(=O)O)cc3s2)c(Cl)c1Cl

IC50 [3]: 120 nM
Molecule: Cc1[nH]c(C(=O)Nc2nc3c(N4CCOC4=O)cc(C(=O)O)cc3s2)c(Cl)c1Cl

fraction unbound at 4 h, 5 µM [26]: 0.011
Molecule: Cc1[nH]c(C(=O)Nc2nc3c(N4CCOC[C@H]4C)cc(C(=O)O)cc3s2)c(Cl)c1Cl

MIC (Enterococcus faecium): < 0.0312 µg/mL
MIC (Enterococcus faecalis): < 0.0312 µg/mL
Molecule: COCCCNc1cc(C(=O)O)cc2sc(NC(=O)c3[nH]c(C)c(Cl)c3Cl)nc12.N

The next lines start with the molecule.

Molecule: CO[C@@H]1[C@@H](OC(N)=O)[C@@H](O)[C@H](Oc2ccc3c(O)c(NC(=O)c4ccc(O)c(CC=C(C)C)c4)c(=O)oc3c2C)OC1(C)C [NOVOBIOCIN]
IC50 (Topoisomerase IV): 13300 nM
IC50 [1]: 9460 nM
IC50 [2]: 8360 nM

Molecule: Cc1[nH]c(C(=O)Nc2nc3c(N4CCNCC4)cc(C(=O)O)cc3s2)c(Cl)c1Cl
Activity (Escherichia coli): inactive
Activity (Pseudomonas aeruginosa): inactive
Activity (Acinetobacter baumannii [4]): inactive
Activity (Klebsiella pneumoniae): inactive
Activity (Enterobacter cloacae): inactive

Molecule: CN(C)c1cc(NC(=O)CNC(C)(C)C)c(O)c2c1C[C@H]1C[C@H]3[C@H](N(C)C)C(O)=C(C(N)=O)C(=O)[C@@]3(O)C(O)=C1C2=O [TIGECYCLINE]
MIC (Acinetobacter baumannii [5]): > 16 µg/mL
Activity (Acinetobacter baumannii [6]): 100%
Activity (Acinetobacter baumannii [7]): 100%

Molecule: C[C@H]1c2cccc(O)c2C(=O)C2=C(O)[C@]3(O)C(=O)C(C(N)=O)=C(O)[C@@H](N(C)C)[C@@H]3[C@@H](O)[C@@H]21 [DOXYCYCLINE]
inhibition at 32 µg/mL (Acinetobacter baumannii [8]): 100%

Molecule: COLISTIN
inhibition (Acinetobacter baumannii [9]): Active

Molecule: Cc1[nH]c(C(=O)Nc2nc3c(N4C[C@H]5CC[C@@H](C4)O5)cc(C(=O)O)cc3s2)c(Cl)c1Cl
MIC (Enterobacter cloacae): 16 µg/mL (≈ 33.2 µM)

Molecule: Cc1[nH]c(C(=O)Nc2nc3c(N4CCOCC4)cc(C(=O)O)cc3s2)c(Cl)c1Cl
CLint [10]: 13 µL/min
Activity (MCF7 [11]): Non-Toxic
Activity (HepG2 [12]): Non-Toxic
Activity (MCF7 [13]): Non-Toxic
Activity (HepG2 [14]): Non-Toxic
Activity (HepG2 [15]): Non-Toxic
Activity [16]: Non-Toxic
Activity [17]: Non-Toxic
inhibition (INH) [18]: Not Active
inhibition (INH) [19]: Not Active
inhibition (INH) [20]: Not Active
Activity [21]: Non-Toxic

Molecule: Cc1[nH]c(C(=O)Nc2nc3c(N4[C@@H]5CC[C@H]4COC5)cc(C(=O)O)cc3s2)c(Cl)c1Cl
IC50 [3]: 140 nM
solubility thermodynamic at 48 h [22]: 0.26 µM (≈ 0.125 µg/mL)

Molecule: Cc1[nH]c(C(=O)Nc2nc3c(N4CCOCC4)cc(C(=O)O)cc3s2)cc1Cl
Activity (Enterococcus faecium): Active
Activity (Enterococcus faecalis): Active
Activity (Staphylococcus aureus [23]): Active
Activity (Staphylococcus aureus [24]): Active
Activity (Staphylococcus aureus [25]): Active

Molecule: Cc1[nH]c(C(=O)Nc2nc3c(N4CCOC[C@@H]4C)cc(C(=O)O)cc3s2)c(Cl)c1Cl
IC50 (DNA gyrase): 17 nM

Molecule: Cc1[nH]c(C(=O)Nc2nc3c(N4CCC(O)CC4)cc(C(=O)O)cc3s2)c(Cl)c1Cl
Activity (Escherichia coli): inactive
Activity (Pseudomonas aeruginosa): inactive
Activity (Acinetobacter baumannii [4]): inactive
Activity (Enterobacter cloacae): inactive

— ChEMBL document CHEMBL5247650, “New Dual Inhibitors of Bacterial Topoisomerases with Broad-Spectrum Antibacterial Activity and In Vivo Efficacy against Vancomycin-Intermediate Staphylococcus aureus” (J Med Chem, 2023)
